DDE Tn6 FP inh = inhibitors of Tn6 peptide binding to human fibrin DD(E). P02675. AID 720509. actives 0.21% (n = 370,000). inhibition, % at 8.3 µM. Fibrin DD(E) TRITC-Tn6 fluorescence polarization displacement;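 active = inhibition above a per-campaign cutoff: mean of compounds within control limits plus 3 SD, cut at about 15% in these data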;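 note: 0% = median of all compound wells on the plate and 100% = blocking peptide control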
Target sequence (P02675 whole entry, looked up): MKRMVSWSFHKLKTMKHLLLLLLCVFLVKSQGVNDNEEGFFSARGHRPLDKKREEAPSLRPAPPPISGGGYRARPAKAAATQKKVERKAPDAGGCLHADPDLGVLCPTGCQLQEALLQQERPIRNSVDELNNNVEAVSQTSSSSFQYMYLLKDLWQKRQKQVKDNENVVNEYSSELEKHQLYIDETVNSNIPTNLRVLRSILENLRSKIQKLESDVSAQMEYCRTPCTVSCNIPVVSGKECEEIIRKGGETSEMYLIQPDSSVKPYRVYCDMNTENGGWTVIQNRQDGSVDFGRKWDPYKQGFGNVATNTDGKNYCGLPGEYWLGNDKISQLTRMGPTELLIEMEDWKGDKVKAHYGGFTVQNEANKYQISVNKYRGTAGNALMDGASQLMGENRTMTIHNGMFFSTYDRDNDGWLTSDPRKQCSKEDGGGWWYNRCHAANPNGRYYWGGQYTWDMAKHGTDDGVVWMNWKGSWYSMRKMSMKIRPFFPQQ
CAL PDZ FP-1 = inhibitors of human CAL PDZ peptide binding. Q9HD26. purified CAL PDZ, TMR-peptide fluorescence polarization, 1 h. inhibition, % at 20 µM. actives 0.02% (n = 330,000). AID 504414;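 active = highest replicate inhibition of at least 40%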;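 note: plate controls were DMSO neutral control wells for no effect and unlabeled competitor peptide control wells for full effect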
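Control set: unlabelled peptide and DMSO controls / Material: purified CerCALP PDZ construct / Timing: 1 h incubation at room temperature before polarization reading / Doses: 20 µM, one dose / Detection: fluorescence polarization (mP)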
DDE Tn7 FP inh = DD(E)-Tn7 binding inhibition, primary FP screen; actives 0.13% (n = 370,000); inhibition, % at 8.3 µM; FP displacement of FITC-Tn7 peptide from fibrin DD(E); 0% = median of compound wells per plate; AID 720508;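 active = inhibition above the mean of compounds falling within the control limits plus 3 SD of them, cut at about 14% in these data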;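 note: 0% = plate median of compound wells and 100% = 10 µM Aha-Tn7 peptide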
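Also added: labelled Tn7 tracer, 0.1 µM; Assay system: human fibrin DD(E) protein; Amount: 2 µM fibrin DD(E); Schedule: 10 min compound pre-incubation, 3 h probe incubation at room temperature; Repeats: one replicate per compound; Read-out basis: percent inhibition; Measured by: fluorescence polarization of the labelled Tn7 tracer.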
Arrestin-AP2 inh = inhibitors of human beta-arrestin and AP2 interaction; FITC-arrestin peptide / GST-AP2 beads, flow cytometry; AP2 beta2 appendage carries R879A mutation; inhibition, % at 10 µM; actives 0.31% (n = 340,000); AID 504490;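 active = inhibition above a set limit, near 3 SD of compounds lacking own fluorescence, cut at about 54% in these data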;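 note: plate controls were DMSO wells for no effect and 5 µM unlabelled arrestin peptide for full effect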
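Assay system: GST-AP2 R879A bound to glutathione beads, E. coli-expressed; Medium: PBS with 0.05% Tween 20 and 0.1% BSA; Also added: fluorescein-tagged arrestin peptide at 50 nM final; Timing: 12 min plus 1 h, RT; Measured by: flow cytometry, FL1 (488/535 nm); Evaluation: percent drop in bead-associated FITC signal.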
CAL PDZ FP-2 = CAL PDZ (human) peptide binding inhibition. Q9HD26. purified CAL PDZ, TMR-peptide fluorescence polarization, 1 h. inhibition, % at 24.9 µM. actives 0.92% (n = 300,000). AID 602252;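 active = mean inhibition of at least 30% with at least half of replicates also reaching 30%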;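 note: 0% = DMSO neutral control and 100% = excess unlabeled competitor peptide PRC23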
Arr AP2 CP1 = blocks beta-arrestin peptide binding to human AP2; shares compounds with Arrestin-AP2 inh; GST-AP2 beads, FITC arrestin peptide binding, flow cytometry; GST-fused beta2-adaptin appendage, R879A mutant; inhibition, % at 10 µM; actives 2% (n = 1,300); AID 504908;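 active = inhibition above a set limit, roughly 3 SD of non-fluorescent compound noise, cut at about 38% in these data; inactive = inhibition at or below that limit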;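 note: loss of bead fluorescence from 50 nM FITC arrestin peptide bound to appendage; 0% = negative control wells and 100% = excess unlabelled arrestin peptide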
GST-FITC bead = counter-screen for beta-arrestin AP2 inhibitors: GST-GSH bead binding | shares compounds with Arrestin-AP2 inh | GST-fluorescein binding to GSH beads, fluorescence | inhibition, % at 10 µM | actives 2% (n = 1,300) | AID 588338;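 active = inhibition above 50%, about 3 SD of the inhibition seen with non-fluorescent compounds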;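 note: fluorescein maleimide labelled GST captured on 4 micron glutathione beads; higher means more loss of bead fluorescence from quenching or blocked binding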
* marks the source's active call; other numbers are inactive results; . = no result shown. Shown are actives, neighbours in structure and some others; about 1.4% of the full set was active somewhere.

SMILES | DDE Tn6 FP inh | CAL PDZ FP-1 | DDE Tn7 FP inh | Arrestin-AP2 inh | CAL PDZ FP-2 | Arr AP2 CP1 | GST-FITC bead
O=C(Cn1cnc(S(=O)(=O)N2CCCC2)c1)Nc1ccc(OC(F)(F)F)cc1 | 1.0 | -0.1 | -7.0 | 66.5* | -1.9 | 1.8 | -4.7
O=C(c1ccc(S(=O)(=O)NCc2ccco2)cc1)N1CCN(Cc2ccccc2F)CC1 | 3.4 | -0.6 | -1.8 | 4.8 | . | -0.4 | 0.0
Cc1cccc(C(=O)Oc2ccc(/C=N/NC(=O)Cc3ccc([N+](=O)[O-])cc3)cc2)c1 | -2.0 | -0.2 | 3.4 | 105.5* | 1.5 | -2.8 | 58.7*
COC(=O)[C@H](C)NC(=O)C(Cc1ccc2c(c1)OCO2)NC(C)=O (stereo not given in full) | 1.8 | . | -5.2 | . | . | . | .
COc1ccc(C(CNC(=O)COc2ccccc2C#N)N2CCOCC2)cc1 (stereo not given) | -0.7 | -1.5 | 1.0 | 4.8 | 2.5 | . | .
CCOc1ccccc1CN1CCN(Cc2cn(C)nc2-c2ccccc2)CC1CCO (stereo not given) | 11.1 | -0.4 | -1.8 | 54.0* | -5.0 | 7.2 | 5.3
Cc1ccc2nc(-c3ccccc3)oc(=O)c2c1 | 3.7 | -2.0 | -5.8 | 5.5 | -0.5 | . | .
CC(=O)c1ccc(NC(=O)C2C3C=CC(C3=C(c3ccccc3)c3ccccc3)C2C(=O)O)cc1 (stereo not given) | 5.3 | -2.3 | -10.5 | 55.8* | -6.1 | -3.4 | -5.1
O=C(CN1CCOCC1)Nc1ccc(Cl)cn1 | 0.1 | -1.2 | -7.4 | 54.2* | . | 9.9 | 7.7
NC(=S)N/N=C/c1cccc(O)c1O | 8.0 | 0.3 | 3.3 | 1.9 | -0.2 | . | .
CCOc1ccc(-c2nc(CSCC(=O)NCc3ccco3)c(C)o2)cc1 | -3.1 | -1.3 | 7.6 | 98.4* | -2.0 | 5.1 | -6.8
Nc1ncc(Br)cc1S(=O)(=O)Nc1ccccc1F | 1.7 | -2.3 | 8.7 | 58.4* | -6.0 | 2.7 | -10.7
O=C(CSc1nnc(-c2cccs2)n1Cc1ccco1)Nc1ccc(Oc2ccccc2)cc1 | -5.0 | . | -5.4 | . | . | . | .
O=C(C1CC(=O)N(c2ccc3c(c2)OCCO3)C1)N1CCN(S(=O)(=O)c2cccc(F)c2)CC1 (stereo not given) | -6.9 | -0.9 | 0.5 | -3.3 | -3.4 | . | .
CC1(C)CC(=O)C=C(NNC(=O)c2cccnc2)C1 | 5.3 | . | 8.9 | 16.8 | . | . | .
O=C(O)[C@H]1CC=C[C@H]2CCN(Cc3ccc(Cl)c(Cl)c3)C(=O)[C@@H]12 | 8.1 | -0.6 | -3.3 | 67.0* | -2.8 | -4.3 | 0.7
CCOc1ccc(N2CC(C(=O)Nc3cccc(S(=O)(=O)N4CCCC4)c3)CC2=O)cc1 (stereo not given) | 3.4 | -3.9 | -6.1 | -5.0 | -5.8 | . | .
Nc1ncc(-n2cncn2)c(-c2ccc(Cl)cc2)n1 | 2.8 | -1.1 | 1.7 | 55.6* | 0.1 | -10.9 | -1.6
CC(C)N(C(=O)[C@H]1C[C@H](CC(=O)NCc2ccco2)C(=O)N2CCc3c([nH]c4cc(-c5ccco5)ccc34)[C@]12C)C(C)C | 5.5 | -0.2 | -5.7 | 60.2* | -0.6 | -9.1 | -1.4
O=C(NCCN1C(=O)C2C3C=CC(C3)C2C1=O)c1cc(Cl)cc(Cl)c1 (stereo not given) | -0.8 | . | 3.9 | . | . | . | .
O=C(CSc1nc2c([nH]c3ccccc32)c(=O)n1-c1ccc(F)cc1)NCc1ccco1 | 3.6 | -0.7 | -3.6 | 100.9* | . | -0.6 | 38.8
COc1ccc(OCCCC(=O)Nc2ccc3c(c2)OCO3)cc1 | 0.1 | -0.7 | -0.6 | 62.1* | . | 1.6 | 1.1
CCOc1ccc(/C=N/NC(=O)Cc2csc(Nc3cccc(C(F)(F)F)c3)n2)cc1 | -3.5 | -0.4 | -5.2 | 85.5* | -0.3 | 8.5 | 2.4
COc1ccc(-c2cc(-c3nnc(SCC(=O)Nc4ccc(-c5nc6ccc(C)cc6s5)cc4)n3N)[nH]n2)cc1 | 0.4 | . | -2.5 | . | . | . | .
CCNC(=O)N(C)[C@H]1C[C@H]2c3[nH]c4cccc(-c5cccc(F)c5)c4c3CCN2C(=O)[C@H]1[C@H](C)O | 14.5 | . | 3.7 | . | . | . | .
SMILES | DDE Tn6 FP inh | CAL PDZ FP-1 | DDE Tn7 FP inh | Arrestin-AP2 inh | CAL PDZ FP-2 | Arr AP2 CP1 | GST-FITC bead
COc1ccc(N2C(=O)C(CC(=O)Nc3ccc(F)cc3)N(CCc3ccc(OC)c(OC)c3)C2=O)cc1 (stereo not given) | -2.1 | -2.8 | 4.8 | 7.6 | -1.7 | . | .
COc1ccc(Cn2c(=O)[nH]c3cc(C(=O)NCCc4ccc(S(N)(=O)=O)cc4)ccc3c2=O)cc1 | -1.4 | -1.2 | -3.1 | 109.6* | -4.1 | -1.4 | -15.3
CN(CCO)C1CN(Cc2cn(Cc3ccccc3C(F)(F)F)nn2)S(=O)(=O)C1 (stereo not given) | 1.8 | . | 3.2 | . | . | . | .
COc1ccc(S[C@]2(C(=O)N3CCN(c4ncccn4)CC3)CC(=O)N(c3ccc(OC)cc3)[C@@H]2c2ccc(OC)cc2)cc1 | -0.2 | . | 0.8 | . | . | . | .
O=[N+]([O-])c1ccc(NC(=S)N2CCN(S(=O)(=O)c3ccccc3)CC2)cc1 | 8.8 | -2.2 | -6.0 | 70.9* | 1.9 | -13.6 | -9.2
COC(=O)[C@H](C)NC(=O)[C@@H]1CCCN1C(=O)CNP(=O)(OCc1ccccc1)OCc1ccccc1 | 0.7 | . | 1.0 | . | . | . | .
Cc1sc2ncnc(OCC(=O)Nc3ccc4c(c3)OCCO4)c2c1C | -2.3 | -1.2 | 0.3 | 2.0 | -4.3 | . | .
CCCCc1cc(=O)oc2cc(C)cc(OC(C)C(=O)NCc3ccncc3)c12 (stereo not given) | 3.7 | -2.4 | -0.5 | 66.9* | -1.6 | -6.4 | -4.7
Cc1cc(NC(=O)CC2CCCC2)n(-c2nc3ccccc3[nH]2)n1 | -15.6 | -3.7 | -1.8 | 7.0 | . | . | .
COC(=O)C1CN(Cc2cn(Cc3ccccc3)nn2)CCS(=O)(=O)N1Cc1ccc(C)cc1 (stereo not given) | 6.2 | . | -0.9 | . | . | . | .
Clc1ccc(CN2CCSCC2)cc1Cl | 10.1 | -1.6 | 2.8 | -0.7 | -4.5 | . | .
CCOC(=O)C(=Cc1ccc(OCc2ccc([N+](=O)[O-])cc2)c(OC)c1)C(=O)OCC | -6.9 | -0.3 | -0.9 | 81.5* | -3.2 | -21.4 | -6.2
Cc1cc(NC(=O)c2ccc(F)cc2F)n(-c2nc3ccccc3[nH]2)n1 | . | 0.4 | . | 11.7 | -1.3 | 25.7 | 2.3
COc1cccc(-c2nnc(SC(C(=O)c3c[nH]c4ccccc34)c3ccccc3)n2C)c1 (stereo not given) | -3.6 | -1.6 | -8.5 | 98.0* | -5.4 | 10.9 | 6.4
COc1ccc(OCCOc2ccc(S(=O)(=O)N3CCCC3)cc2C(N)=O)cc1 | -1.0 | -0.8 | -2.6 | 25.9 | -6.4 | . | .
O=C(CN(Cc1cccs1)S(=O)(=O)c1ccc(S(=O)(=O)N2CCCCC2)cc1)Nc1ccccc1 | -8.2 | 0.1 | 0.3 | 101.8* | -4.6 | -1.8 | 3.3
O=c1c2cnn(-c3ccc(F)cc3)c2ncn1Cc1ccc(F)cc1 | -6.3 | -0.3 | -4.5 | 89.9* | -0.5 | -6.2 | -1.4

Screening data from PubChem.
